Key:
[1] = biological target: T1, Alpha-1A adrenergic receptor (Homo sapiens, UniProt P35348); assay: Antagonist activity at human adrenergic alpha1A receptor expressed in rat fibroblasts by plate-based calcium imaging; format: functional
T1 sequence (P35348 whole entry): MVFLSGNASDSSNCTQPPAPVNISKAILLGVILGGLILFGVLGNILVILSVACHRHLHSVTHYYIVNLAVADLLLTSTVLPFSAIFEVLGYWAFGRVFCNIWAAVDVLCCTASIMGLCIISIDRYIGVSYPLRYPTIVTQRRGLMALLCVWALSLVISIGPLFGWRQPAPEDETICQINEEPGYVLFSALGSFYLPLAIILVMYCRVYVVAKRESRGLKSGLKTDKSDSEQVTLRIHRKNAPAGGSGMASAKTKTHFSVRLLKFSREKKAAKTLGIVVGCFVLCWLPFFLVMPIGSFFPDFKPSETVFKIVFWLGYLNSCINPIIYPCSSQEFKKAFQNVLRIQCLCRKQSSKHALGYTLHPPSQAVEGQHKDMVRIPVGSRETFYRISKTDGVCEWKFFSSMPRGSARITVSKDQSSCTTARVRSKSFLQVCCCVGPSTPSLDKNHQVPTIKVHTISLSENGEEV

[2] = Lipophilicity, log D of compound at pH 7.4; format: physicochemical; details: buffer
Histamine H1 receptor [3] = biological target: T2, Histamine H1 receptor (Homo sapiens, UniProt P35367); assay: Antagonist activity at human H1 receptor expressed in CHO cells assessed as inhibition of calcium mobilization by FLIPR assay; format: functional, cell-based
T2 sequence (P35367 whole entry): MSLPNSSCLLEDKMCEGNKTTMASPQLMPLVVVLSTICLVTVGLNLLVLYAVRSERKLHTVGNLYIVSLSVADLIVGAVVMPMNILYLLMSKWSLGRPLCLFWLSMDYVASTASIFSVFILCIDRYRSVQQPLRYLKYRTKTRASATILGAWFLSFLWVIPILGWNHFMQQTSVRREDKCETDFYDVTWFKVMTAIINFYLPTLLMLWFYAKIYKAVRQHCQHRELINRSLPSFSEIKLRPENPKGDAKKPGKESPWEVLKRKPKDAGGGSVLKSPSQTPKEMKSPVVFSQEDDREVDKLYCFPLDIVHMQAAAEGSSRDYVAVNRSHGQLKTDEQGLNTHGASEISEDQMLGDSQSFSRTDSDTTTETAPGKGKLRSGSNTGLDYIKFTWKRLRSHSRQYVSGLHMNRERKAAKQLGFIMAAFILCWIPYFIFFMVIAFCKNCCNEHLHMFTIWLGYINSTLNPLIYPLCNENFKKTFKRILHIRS
Summary of the method: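 Intact CHO cells expressing recombinant human H1 receptor were loaded with Fluo-4AM. Inhibition of agonist-induced calcium mobilisation was read in a plate-based FLIPR instrument and expressed as pKi, with the number of determinations given.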

[4] = biological target: T3, Alpha-1B adrenergic receptor (Homo sapiens, UniProt P35368); assay: Antagonist activity at human adrenergic alpha1B receptor expressed in rat fibroblasts by plate-based calcium imaging; format: functional
T3 sequence (P35368 whole entry): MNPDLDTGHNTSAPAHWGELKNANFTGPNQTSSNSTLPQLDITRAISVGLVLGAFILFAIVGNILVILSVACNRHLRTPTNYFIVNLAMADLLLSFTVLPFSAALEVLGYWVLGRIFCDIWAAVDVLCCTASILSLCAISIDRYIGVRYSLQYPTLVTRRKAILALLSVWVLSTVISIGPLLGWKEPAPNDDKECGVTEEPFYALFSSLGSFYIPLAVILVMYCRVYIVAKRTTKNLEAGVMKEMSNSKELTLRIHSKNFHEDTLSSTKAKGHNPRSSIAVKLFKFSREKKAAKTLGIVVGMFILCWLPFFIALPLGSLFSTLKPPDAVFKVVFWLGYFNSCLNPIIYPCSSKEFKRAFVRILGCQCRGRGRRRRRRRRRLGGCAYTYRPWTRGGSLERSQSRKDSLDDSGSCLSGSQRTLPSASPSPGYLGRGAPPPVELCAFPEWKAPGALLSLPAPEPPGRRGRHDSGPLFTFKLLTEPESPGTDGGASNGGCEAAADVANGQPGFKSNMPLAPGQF
Summary of the method: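 Plate-based calcium imaging in intact Rat1 fibroblast cells expressing the α1B adrenoceptor. Antagonist affinity is expressed as pKi, with the number of determinations given.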

Histamine H3 receptor = Histamine H3 receptor (Homo sapiens, UniProt Q9Y5N1); assay: Antagonist activity at human H3 receptor expressed in CHO cells assessed as inhibition of histamine-induced GTPgamma[S] binding by scintillation proximity assay; format: functional, cell-based
Sequence of Histamine H3 receptor (Q9Y5N1 whole entry): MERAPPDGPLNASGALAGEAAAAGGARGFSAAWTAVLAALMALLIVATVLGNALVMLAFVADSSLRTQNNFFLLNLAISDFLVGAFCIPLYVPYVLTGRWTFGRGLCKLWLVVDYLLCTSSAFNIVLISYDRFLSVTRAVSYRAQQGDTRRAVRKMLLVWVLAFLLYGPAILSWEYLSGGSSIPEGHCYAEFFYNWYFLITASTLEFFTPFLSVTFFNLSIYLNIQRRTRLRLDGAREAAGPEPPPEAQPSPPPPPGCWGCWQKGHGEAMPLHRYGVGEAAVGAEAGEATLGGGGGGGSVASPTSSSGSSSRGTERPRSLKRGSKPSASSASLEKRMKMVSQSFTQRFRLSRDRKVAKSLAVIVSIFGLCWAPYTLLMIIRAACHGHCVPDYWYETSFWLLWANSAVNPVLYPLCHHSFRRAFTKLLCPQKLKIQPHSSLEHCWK

Histamine H1 receptor [5] = biological target: T2, Histamine H1 receptor; assay: Antagonist activity against human CHO cells H1 receptor at 100 nM after 30 mins by FLIPR assay; format: functional, cell-based; details: read-out: pA2 (converted)
Summary of the method: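 Modified lower-throughput FLIPR assay in CHO cells expressing recombinant human H1. Histamine concentration–response curves were run without antagonist and with a single 100 nM antagonist concentration after 30 min incubation. EC50 values came from a four-parameter logistic fit. pA2 = log(DR−1) − log[B], where DR is the ratio of the EC50 with antagonist to the control EC50. Values are mean ± SEM, with SD given when n<3.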

CHO [6] = assay: Selectivity ratio of pKi for human H3 receptor expressed in CHO cells to pKi for human adrenergic alpha1A receptor expressed in rat fibroblast; format: cell-based
Summary of the method: (§1)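 Ratio of two pKi values. The H3 pKi comes from membranes of CHO cells transfected with cloned human H3, read as reduction of histamine-stimulated GTPγS binding by scintillation proximity detection. The α1A or α1B pKi comes from intact Rat1 fibroblast cells expressing that receptor, read by plate-based calcium imaging.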

CHO [7] = assay: Selectivity ratio of pKi for human H3 receptor expressed in CHO cells to pKi for human adrenergic alpha1B receptor expressed in rat fibroblast; format: cell-based; summary of the method: as §1
CHO [8] = assay: Selectivity ratio of pKi for human H3 receptor expressed in CHO cells to pKi for human H1 receptor expressed in CHO cells; format: cell-based
Summary of the method: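 Ratio of two pKi values. The H3 pKi comes from membranes of CHO cells transfected with cloned human H3 receptor, read as reduction of histamine-stimulated GTPγS binding by scintillation proximity detection. The H1 pKi comes from intact CHO cells expressing recombinant human H1, read as inhibition of agonist-induced calcium mobilisation (Fluo-4AM dye, FLIPR plate-based imaging).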

[9] = biological target: Voltage-gated inwardly rectifying potassium channel KCNH2 (Homo sapiens, UniProt Q12809); assay: Displacement of [3H]dofetilide from human ERG
Sequence of Voltage-gated inwardly rectifying potassium channel KCNH2 (Q12809 whole entry): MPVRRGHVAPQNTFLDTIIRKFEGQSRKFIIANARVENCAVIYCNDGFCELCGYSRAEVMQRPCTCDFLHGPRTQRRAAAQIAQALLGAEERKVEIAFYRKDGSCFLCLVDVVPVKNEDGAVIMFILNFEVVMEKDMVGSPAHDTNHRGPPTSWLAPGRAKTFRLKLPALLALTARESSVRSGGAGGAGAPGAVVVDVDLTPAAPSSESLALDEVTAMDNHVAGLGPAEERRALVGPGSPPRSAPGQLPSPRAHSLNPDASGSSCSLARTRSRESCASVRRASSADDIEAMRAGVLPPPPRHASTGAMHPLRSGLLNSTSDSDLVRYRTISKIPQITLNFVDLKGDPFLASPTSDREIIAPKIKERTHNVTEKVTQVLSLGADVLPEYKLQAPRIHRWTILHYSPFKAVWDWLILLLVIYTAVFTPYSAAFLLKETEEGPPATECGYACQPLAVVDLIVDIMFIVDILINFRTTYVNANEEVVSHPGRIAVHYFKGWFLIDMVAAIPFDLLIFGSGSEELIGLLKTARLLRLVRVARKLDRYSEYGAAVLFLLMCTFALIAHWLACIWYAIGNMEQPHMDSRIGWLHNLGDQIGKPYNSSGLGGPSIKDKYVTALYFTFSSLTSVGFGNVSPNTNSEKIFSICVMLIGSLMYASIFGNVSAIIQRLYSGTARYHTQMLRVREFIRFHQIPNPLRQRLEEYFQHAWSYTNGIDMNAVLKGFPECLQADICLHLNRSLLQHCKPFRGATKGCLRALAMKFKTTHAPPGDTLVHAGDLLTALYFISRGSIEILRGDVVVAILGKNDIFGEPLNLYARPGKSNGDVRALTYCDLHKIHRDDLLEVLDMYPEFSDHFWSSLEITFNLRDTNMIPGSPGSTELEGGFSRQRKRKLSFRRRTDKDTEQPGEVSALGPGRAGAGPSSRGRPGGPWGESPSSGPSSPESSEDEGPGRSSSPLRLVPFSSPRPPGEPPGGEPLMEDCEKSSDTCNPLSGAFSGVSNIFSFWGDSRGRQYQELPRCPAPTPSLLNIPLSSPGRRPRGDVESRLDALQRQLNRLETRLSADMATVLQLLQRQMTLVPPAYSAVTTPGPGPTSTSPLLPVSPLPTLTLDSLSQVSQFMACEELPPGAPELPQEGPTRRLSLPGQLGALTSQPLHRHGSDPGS

With `COCCN1CCC[C@@H]1Cn1nc(Cc2ccc(Cl)cc2)c2ncccc2c1=O` the Ki [1] was 158 nM, the logD [2] was 2.9 and the Ki (Histamine H1 receptor [3]) was 0.537 nM. The Ki [4] was 39.8 nM.

`CN1CCC[C@@H]1Cn1nc(Cc2ccc(Cl)cc2)c2ccncc2c1=O` gave a Ki [1] of 20 nM, a Ki (Histamine H3 receptor) of 398 nM and a Kb (Histamine H1 receptor [5]) of 2.51 nM. The logD [2] was 2.2 and the Ki (Histamine H1 receptor [3]) was 0.692 nM.

In the case of `CCCCN1CCC[C@@H]1Cn1nc(Cc2ccc(Cl)cc2)c2ncccc2c1=O`, the Ki [1] is reported as 50.1 nM, the Ki (Histamine H3 receptor) is reported as 631 nM and the logD [2] is reported as 3.4. It also gave a Ki (Histamine H1 receptor [3]) of 0.631 nM and a Ki [4] of 20 nM.

`CN1CCC[C@@H]1Cn1nc(Cc2ccc(Cl)cc2)c2ccccc2c1=O` gave a Ki [1] of 31.6 nM, a Ki (Histamine H3 receptor) of 437 nM and a Kb (Histamine H1 receptor [5]) of 0.1 nM. It also gave a logD [2] of 3, a Ki (Histamine H1 receptor [3]) of 0.162 nM and a Ki [4] of 10 nM.

In the case of `CCCCN1CCC[C@@H]1Cn1nc(Cc2ccc(Cl)cc2)c2ccccc2c1=O`, the Ki (Histamine H3 receptor) is reported as 437 nM, the Kb (Histamine H1 receptor [5]) is reported as 0.0398 nM and the logD [2] is reported as 3.1. For the same compound, the Ki (Histamine H1 receptor [3]) was 0.912 nM.

Work on `CN1CCC[C@@H]1Cn1nc(Cc2ccc(Cl)cc2)c2nccnc2c1=O` yielded a Ki [1] of 398 nM, a Ki (Histamine H3 receptor) of 631 nM and a Kb (Histamine H1 receptor [5]) of 3.98 nM. For the same compound, the logD [2] was 1.7, the Ki (Histamine H1 receptor [3]) was 1.29 nM and the Ki [4] was 251 nM.

`COCCN1CCC[C@@H]1Cn1nc(Cc2ccc(Cl)cc2)c2cccnc2c1=O` gave a Ki [1] of 316 nM, a Ki (Histamine H3 receptor) of 631 nM and a Kb (Histamine H1 receptor [5]) of 0.794 nM. For the same compound, the logD [2] was 2.1, the Ki (Histamine H1 receptor [3]) was 1 nM and the Ki [4] was 316 nM.

For `COCCN1CCC[C@@H]1Cn1nc(Cc2ccc(Cl)cc2)c2cnccc2c1=O`, the Kb (Histamine H1 receptor [5]) was 0.251 nM, the logD [2] was 2.7 and the Ki (Histamine H1 receptor [3]) was 0.251 nM. It also gave a Ki [4] of 10 nM.

For `CN1CCC[C@@H]1Cn1nc(Cc2ccc(Cl)cc2)c2cccnc2c1=O`, the Ki [1] was 631 nM, the Kb (Histamine H1 receptor [5]) was 0.501 nM and the logD [2] was 1.7. It also gave a Ki (Histamine H1 receptor [3]) of 0.355 nM and a Ki [4] of 158 nM.

With `CN1CCC[C@@H]1Cn1nc(Cc2ccc(Cl)cc2)c2ncccc2c1=O` the Ki [1] was 200 nM, the Ki (Histamine H3 receptor) was 316 nM and the Kb (Histamine H1 receptor [5]) was 0.316 nM. The logD [2] was 2.7, the Ki (Histamine H1 receptor [3]) was 0.316 nM and the Ki [4] was 50.1 nM.

In the case of `CCCCN1CCC[C@@H]1Cn1nc(Cc2ccc(Cl)cc2)c2cccnc2c1=O`, the Ki [1] is reported as 100 nM, the Ki (Histamine H3 receptor) is reported as 631 nM and the Kb (Histamine H1 receptor [5]) is reported as 0.316 nM. It also gave a logD [2] of 2.8, a Ki (Histamine H1 receptor [3]) of 0.631 nM and a Ki [4] of 100 nM.

`CCCCN1CCC[C@@H]1Cn1nc(Cc2ccc(Cl)cc2)c2cnccc2c1=O` showed a Ki [1] of 6.31 nM, a Ki (Histamine H3 receptor) of 631 nM and a Ratio pKi (CHO [6]) of 10. The Kb (Histamine H1 receptor [5]) was 0.1 nM, the logD [2] was 3.2 and the Ki (Histamine H1 receptor [3]) was 0.398 nM. The Ki [4] was 7.94 nM, the Ratio pKi (CHO [7]) was 10 and the Ratio pKi (CHO [8]) was 2.7. It also gave an IC50 [9] of 50.1 nM.

Work on `CN1CCC[C@@H]1Cn1nc(Cc2ccc(Cl)cc2)c2cnccc2c1=O` yielded a Ki [1] of 12.6 nM, a Ki (Histamine H3 receptor) of 398 nM and a Kb (Histamine H1 receptor [5]) of 0.316 nM. It also gave a logD [2] of 1.9 and a Ki (Histamine H1 receptor [3]) of 0.347 nM.

Compound `O=c1c2ccccc2c(Cc2ccc(Cl)cc2)nn1C[C@H]1CCCN1CCCCc1ccc(OCCCN2CCCCCC2)cc1` [GSK-1004723] has a logD [2] of 3.2.

In the case of `CN1CCCC(n2nc(Cc3ccc(Cl)cc3)c3ccccc3c2=O)CC1` (centres undefined) [AZELASTINE], the Ki (Histamine H3 receptor) is reported as 148 nM and the logD [2] is reported as 2.3.

For `O=c1c2ccncc2c(Cc2ccc(Cl)cc2)nn1C[C@H]1CCCN1CCCCc1ccc(OCCCN2CCCCCC2)cc1`, the Ki [1] was 31.6 nM, the Ki (Histamine H3 receptor) was 0.562 nM and the Ratio pKi (CHO [6]) was 10. For the same compound, the Kb (Histamine H1 receptor [5]) was 1 nM, the Ki (Histamine H1 receptor [3]) was 17.4 nM and the Ki [4] was 39.8 nM. For the same compound, the Ratio pKi (CHO [7]) was 10, the Ratio pKi (CHO [8]) was 2.7 and the IC50 [9] was 158 nM.

`COCCN1CCC[C@@H]1Cn1nc(Cc2ccc(Cl)cc2)c2ccccc2c1=O` gave a Ki [1] of 20 nM, a Ki (Histamine H3 receptor) of 398 nM and a logD [2] of 3.3. It also gave a Ki (Histamine H1 receptor [3]) of 0.513 nM and a Ki [4] of 12.6 nM.
